Assay outcomes deposited in PubChem by Sanford-Burnham Center for Chemical Genomics.
This is a sample that favours compounds with a hit; in the whole collection about 2.9% have one here.
SENP8 block-1 – blocks the human protease SENP8 | Q96LD8 | 1.2% of 330,000 active | inhibition, % at 10 µM | purified SENP8, Z-RLRGG-aminoluciferin cleavage, luminescence | AID 2540; in the data active = inhibition above about 50%
Apaf-1 inh – inhibitors of human Apaf-1 apoptosome | inhibition, % at 20 µM | O14727 | reconstituted apoptosome caspase-3 activity, DEVD-Rh110 fluorescence | 0.71% of 330,000 active | AID 489030; active = inhibition of at least 40% at 20 µM
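detection = Rh110 fluorescence intensity | test system = biochemical Apaf-1 apoptosome reconstitution | also added = cytochrome c and DEVD-Rh110 substrate | schedule = 30 min plus 50 min, RT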
SENP8 block-2 – inhibitors of human SENP8 protease; inhibition, % at 20 µM; recombinant SENP8, Nedd8 substrate fluorescence; Q96LD8; 0.64% of 360,000 active; in the data active = inhibition mostly above about 40%, no sharp cut-off; inactive = mostly below about 27%
SENP7 block – SENP7 protease inhibition; Q9BQF6; recombinant SENP7, Z-RLRGG-aminoluciferin luminescence, 40 min; inhibition, % at 5 µM; 1.5% of 330,000 active; AID 434973;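 active = inhibition above about 50% at the single test dose, limit read from the data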
Target sequence (Q9BQF6 706-1050 limits assumed): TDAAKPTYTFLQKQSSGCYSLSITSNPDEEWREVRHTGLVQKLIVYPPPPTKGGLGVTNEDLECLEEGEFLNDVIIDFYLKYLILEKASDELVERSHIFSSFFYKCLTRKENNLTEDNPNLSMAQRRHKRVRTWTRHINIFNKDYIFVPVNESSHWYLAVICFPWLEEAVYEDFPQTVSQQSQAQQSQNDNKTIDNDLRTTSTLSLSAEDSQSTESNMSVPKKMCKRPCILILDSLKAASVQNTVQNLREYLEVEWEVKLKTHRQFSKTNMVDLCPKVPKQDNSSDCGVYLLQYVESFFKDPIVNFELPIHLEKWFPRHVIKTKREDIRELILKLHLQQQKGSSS
SENP6 inh – blocks the human protease SENP6; Recombinant SENP6 catalytic domain, aminoluciferin luminescence; inhibition, % at 10 µM; 1.8% of 330,000 active; AID 2599;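 active = inhibition above about 50% at the single tested dose, limit read from the data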
SENP1 inh – blocks the human SENP1 SUMO protease catalytic domain; inhibition, % at 10 µM; recombinant SENP1 catalytic domain, CyPet-SUMO1-YPet FRET cleavage; Q9P0U3; 0.21% of 360,000 active;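 active = inhibition at least 30% at 10 µM, raw YFP signal under a set limit, fluorescence ratio 0.5 to 1.5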
Target sequence (Q9P0U3 419-644 limits assumed): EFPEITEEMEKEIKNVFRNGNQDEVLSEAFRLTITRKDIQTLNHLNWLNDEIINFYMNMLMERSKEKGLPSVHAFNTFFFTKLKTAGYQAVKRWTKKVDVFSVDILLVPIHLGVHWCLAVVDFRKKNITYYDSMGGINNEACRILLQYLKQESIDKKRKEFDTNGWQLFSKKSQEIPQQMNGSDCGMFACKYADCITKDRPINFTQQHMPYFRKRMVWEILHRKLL
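Material – human SENP1 catalytic domain · Input – SENP1 enzyme, 20 pM final · Compound dosing – single concentration of 10 µM compound, 0.5% DMSO final · Timing – enzyme reaction for 50 min at room temperature, dark · Measured by – FRET fluorescence in CFP and YFP emission channels · Control set – no-enzyme wells low, DMSO-plus-enzyme wells high control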
A number is an active result; - = inactive; . = no result shown.

SMILES	SENP8 block-1	Apaf-1 inh	SENP8 block-2	SENP7 block	SENP6 inh	SENP1 inh
COc1ccc(C(C)C)cc1S(=O)(=O)Nc1cccnc1	.	.	-	.	.	-
CCOC(=O)C1(Cc2ccc(Cl)cc2)CCN(C(C)Cc2ccc(O)c(OC)c2)CC1 (centres undefined)	-	-	-	-	-	-
Cc1[nH]n(-c2ccc(Cl)cc2)c(=O)c1N=Nc1cccnc1	-	-	43	-	-	-
COC(=O)Cn1nnnc1-c1nc2cc(C)c(C)cc2[nH]c1=O	.	.	-	.	.	-
O=C1C(=O)c2c(ccc3ccccc23)-c2ccccc21	.	.	99	.	.	-
CCN1C(=O)[C@H]2[C@@H](c3ccc(C(F)(F)F)cc3)N[C@]3(CCCN(Cc4ccccc4)C3=O)[C@H]2C1=O	.	.	-	.	.	-
CC1CCCN(C(=O)C2CCN(S(=O)(=O)c3ccccc3)CC2)C1 (centres undefined)	-	-	-	-	-	-
Cc1c(NC(=S)N/N=C/c2ccc([N+](=O)[O-])cc2O)c(=O)n(-c2ccccc2)n1C	-	-	40	-	-	-
C[C@H](c1ccccc1)N1C[C@@H](COCc2ccccc2)Oc2cc(N3CCC[C@H]3CO)ccc2S1(=O)=O	.	.	-	.	.	-
O=C(Nc1ccc(Nc2ccccc2)cc1)c1ccc(Cl)cc1	-	-	-	-	-	-
c1ccc(-c2nn[nH]n2)nc1	-	-	-	-	-	-
COc1ccc(CCN(C)C(=O)c2ccc(COc3ccccc3)o2)cc1OC	-	66.3	-	-	-	-
C[C@@H]1CCCCO[C@H](CN(C)C(=O)Nc2ccccc2)[C@@H](C)CN([C@H](C)CO)C(=O)c2cc(NS(=O)(=O)c3cn(C)cn3)ccc2O1	.	.	-	.	.	-
CN(C)S(=O)(=O)c1cccc(NC(=S)N/N=C/c2ccc(O)c(O)c2O)c1	.	.	43.3	.	.	-
CCOC(=O)c1sc(=S)n(-c2cc(F)ccc2F)c1N	-	-	-	-	-	-
c1ccc2oc(SCc3nc4ccccc4s3)nc2c1	-	-	-	-	-	-
Cn1cc(/C=C2\SC(=S)N(NC(=O)c3ccccc3Cl)C2=O)c2ccccc21	.	.	43.9	.	.	-
OC(c1cccc(CN2CCCCC2)c1)c1ncc(-c2ccccc2Cl)[nH]1 (centres undefined)	.	.	-	.	.	-
N#Cc1c(N)nc(N)nc1Nc1ccc(Br)cc1	-	-	-	-	60	-
COc1ccc(N=[N+]([O-])c2ccc(OC)cc2)cc1	.	.	41	.	.	-
Cc1c(N=Nc2c(-c3ccc([N+](=O)[O-])cc3)[nH]n(C(N)=S)c2=O)cccc1[N+](=O)[O-]	.	.	-	.	.	-
Cc1ccc2c(c1)N=C(c1ccccc1)CC(C(Cl)Cl)=N2	53	-	-	-	74	-
COc1ccc(Cl)cc1-c1noc([C@@H]2O[C@H](CO)[C@H](O)[C@H](O)[C@H]2O)n1	.	.	-	.	.	-
CCOC(=O)C1(C)CCN1C(=O)c1ccc2ccccc2c1 (centres undefined)	.	.	-	.	.	-
C[C@]12CC[C@H](OC(=O)CCC(=O)O)CC1=CCC1C2CC[C@@]2(C)C1CC[C@@H]2N (some centres undefined)	-	-	-	-	-	-
SMILES	SENP8 block-1	Apaf-1 inh	SENP8 block-2	SENP7 block	SENP6 inh	SENP1 inh
COC(=O)[C@@]1(C)[C@H]2C(=O)N(C)C(=O)[C@H]2[C@H]2CN=C(SC)N21	.	-	-	-	.	-
CCOC(=O)c1c2c(n(C)c1COC)C(=O)C(=O)c1ccc(Br)cc1-2	97	97	.	95	96	.
O=C(c1ccccc1)n1ccc(-c2cnc(-c3ccccc3)s2)n1	67	-	-	90	57	-
Cc1cccc(C(O)c2ncc(-c3ccc(C(F)(F)F)cc3)[nH]2)c1C (centres undefined)	.	.	-	.	.	-
CCC(NC(=S)NC1CCCCC1)c1ccc(C(C)C)cc1 (centres undefined)	-	-	-	-	-	-
CCOC(=O)[C@]12CCCC=C1N(Cc1ccc3c(c1)OCO3)C(=O)[C@H](CC(=O)NCCc1ccccc1OC)C2	.	.	-	.	.	-
Cc1ccc(/C=C2\SC(=S)N(CC3CCCO3)C2=O)o1 (centres undefined)	-	-	-	-	-	-
Cc1ccc(C(=O)Nc2ccc3c(c2)OCO3)cc1NC(=O)c1ccco1	-	-	-	-	-	-
Cc1nnc(SCC(=O)Nc2sccc2C#N)s1	-	-	-	-	-	-
COc1ccc(NC(=O)Nc2ccc(F)c(Cl)c2)cc1	-	-	-	51	-	-
O=C(CSc1nnc2ccccn12)Nc1cccc(-c2nc3ccccc3s2)c1	-	-	-	63	-	-
CCCNC(=O)Nc1nc2ccccc2s1	-	-	-	-	-	-
Cc1c(N=Cc2cc3c(cc2[N+](=O)[O-])OCO3)cccc1[N+](=O)[O-]	-	44	-	-	-	-
COC/C=C/C1=CC2=CC(=O)C(C)(OC(=O)c3cnc4ccccc4n3)C(=O)C2=CN1CC1CC1 (centres undefined)	-	-	44.0	-	-	-
O=C(O)C1CSC(c2ccncc2)N1 (centres undefined)	-	-	-	-	-	64.6
Cc1nnsc1C(=O)NC(=O)Nc1ccc(F)c(Cl)c1	78	-	-	-	82	-
O=C1NC2(CCCCC2)OC12CCCCC2	.	.	-	.	.	-
CCN(CC)c1ccc(C(=O)NN)cc1	-	-	-	-	-	-
Cn1c(-c2ccccc2)c(Sc2ccccc2)c2cc(-c3ccc4cc[nH]c4c3)ccc21	.	.	-	.	.	-
NC1=C(Cl)C(=O)c2ccccc2C1=O	.	.	82.9	.	.	-
Fc1ccc(N/N=C/c2ccncc2)c(F)c1	-	-	-	-	58	-
CC(C)CCNC(=O)C(c1ccc(O)cc1)N(Cc1ccco1)C(=O)CCC(=O)Nc1nccs1 (centres undefined)	-	-	-	-	-	-
O=C1/C(=C/c2ccco2)SC(=S)N1CC1CCCO1 (centres undefined)	-	-	42	-	-	-
O=C(NCc1ccco1)c1ccc(-c2csnn2)cc1	-	-	-	-	-	-
O=C1/C(=C/c2ccc(O)c(O)c2)SC(=S)N1Nc1ccccc1	.	.	-	.	.	35.7
CS(=O)(=O)c1ccc(Cl)c(C(=O)Nc2ccc3nc(N4CCOCC4)sc3c2)c1	-	-	-	-	-	-
COC(=O)c1ccc2c(c1)SC1=C(CCCC1=O)N2	-	-	-	-	-	43
CC(C)C[C@H]1CNC(=O)C(=O)N1C[C@H]1CCCN1C[C@H](CC(C)C)N1C[C@H](Cc2ccccc2)N(CCc2ccccc2)C(=O)C1=O	.	.	-	.	.	-
COCCOCCn1c(CCCO)nc2ccccc21	-	-	-	-	-	-
CCOc1ccc(/C=C2/SC(=S)N(n3c(C)ccc3C)C2=O)cc1	-	-	41	-	-	-
